Assay type in all cases: functional
One test has as its system HeLa. Description: Antiproliferative activity against human HeLa cells after 48 hrs by SRB assay. An outline of the steps: (§1)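 Cells grown in RPMI 1640 with 5% heat-inactivated FCS and 2 mM L-glutamine. Seeded per well at 20,000 (WiDr), 15,000 (T-47D) or 10,000 (HeLa, SW1573, HBL-100). Dosing started the day after plating, in triplicate at 1–100 µM, with 0.25% DMSO as the vehicle control. After 48 h, TCA fixation, SRB staining and OD at 492 nm. Percentage growth calculated against untreated cells from OD at T0 and end, using NCI formulas.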
For orientation: The SRB assay estimates cell density from bound dye.

In the next test the test system is SW1573. Description: Antiproliferative activity against human SW1573 cells after 48 hrs by SRB assay. To be noted: SW1573, 48 h. Put shortly:
as §1

For the next test, the system named is HBL-100. Description: Antiproliferative activity against human HBL100 cells after 48 hrs by SRB assay. The conditions noted are these: HBL-100, 48 h. An outline of the steps: as §1
The test system of another test is WiDr. Description: Antiproliferative activity against human WiDr cells after 48 hrs by SRB assay. An outline of the steps: as §1
A further test concerns T47D. Description: Antiproliferative activity against human T47D cells after 48 hrs by SRB assay. Put shortly:
as §1

The values that follow come from ChEMBL document CHEMBL2417382, “Derivatives of grindelic acid: from a non-active natural diterpene to synthetic antitumor derivatives” (2013).

As usually defined, the GI50 is the concentration that inhibits growth by half.

With `CC1=CC[C@H]2C(C)(C)CCC[C@]2(C)[C@@]12CC[C@@](C)(CC(=O)N(c1ccccc1)C(C)(C)C(=O)NC(C)(C)C)O2`, the concentration for 50% growth inhibition (GI50) was 5.7 µM in the test on HeLa; 5.8 µM in the test on SW1573; 5.4 µM in the test with HBL-100; 6.8 µM in the test with WiDr; 5.3 µM in the test with T47D.
For `CC1=CC[C@H]2C(C)(C)CCC[C@]2(C)[C@@]12CC[C@@](C)(CC(=O)N(Cc1ccccc1)C(C)(C)C(=O)NCc1ccccc1)O2` the same measures were 1.6 µM, 1.2 µM, 0.95 µM, 1.8 µM and 1.9 µM.
For `CC1=CC[C@H]2C(C)(C)CCC[C@]2(C)[C@@]12CC[C@@](C)(CCO)O2` the same measures were 17 µM, 19 µM, 17 µM, 21 µM and 16 µM.
In the same order, the values of `CCOC(=O)/C(C)=C/C[C@]1(C)CC[C@@]2(O1)C(C)=CC[C@H]1C(C)(C)CCC[C@@]12C` are 18 µM, 20 µM, 17 µM, 37 µM and 32 µM.
`CC1=CC[C@H]2C(C)(C)CCC[C@]2(C)[C@@]12CC[C@@](C)(CCOC(=O)NCc1cn(CC[C@]3(C)CC[C@@]4(O3)C(C)=CC[C@H]3C(C)(C)CCC[C@@]34C)nn1)O2`: the 50% growth inhibitory concentration (GI50) in the test on HeLa, in the test with SW1573, in the test with HBL-100, with WiDr and with T47D was above 100 µM each time.
As to `C#CCNC(=O)OCC[C@]1(C)CC[C@@]2(O1)C(C)=CC[C@H]1C(C)(C)CCC[C@@]12C`, the 50% growth inhibitory concentration (GI50) is 14 µM in the test with HeLa; 13 µM with SW1573; 14 µM in the test with HBL-100; 12 µM in the test with WiDr; 16 µM in the test with T47D.
Take `CCCCNC(=O)C(C)(C)N(Cc1ccccc1)C(=O)C[C@]1(C)CC[C@@]2(O1)C(C)=CC[C@H]1C(C)(C)CCC[C@@]12C`: the GI50 with HeLa came to 2.9 µM; with SW1573, 1.8 µM; in the test with HBL-100, 1.9 µM; with WiDr, 3.1 µM; in the test with T47D, 3 µM.
In the same order, the values of `CC1=CC[C@H]2C(C)(C)CCC[C@]2(C)[C@@]12CC[C@@](C)(CCN=[N+]=[N-])O2` are above 100 µM, above 100 µM, above 100 µM, above 100 µM and above 100 µM.
In the same order, the values of `CC[C@@]1(O)C(=O)OCc2c1cc1n(c2=O)Cc2cc3ccccc3nc2-1` [CAMPTOTHECIN] are 0.6 µM, 0.25 µM, 0.23 µM, 1.8 µM and 2 µM.
For `CC1=CC[C@H]2C(C)(C)CCC[C@]2(C)[C@@]12CC[C@@](C)(CC(=O)O)O2` the same measures were 60 µM, 49 µM, 46 µM, 57 µM and 69 µM.
Consider `CC1=CC[C@H]2C(C)(C)CCC[C@]2(C)[C@@]12CC[C@@](C)(CC(=O)N(Cc1ccccc1)C(C)(C)C(=O)Nc1c(C)cccc1C)O2`, for which the GI50 was determined as 11 µM in the test on HeLa; 5.1 µM with SW1573; 8.9 µM in the test on HBL-100; 38 µM in the test with WiDr; 31 µM in the test on T47D.
`CC1=CC[C@H]2C(C)(C)CC[C@H](O)[C@]2(C)[C@@]12CC[C@@](C)(CC(=O)O)O2`: the 50% growth inhibitory concentration (GI50) in the test on HeLa is above 100 µM; in the test with SW1573 it was above 72 µM; with HBL-100, above 100 µM; in the test on WiDr, above 100 µM; in the test on T47D, above 100 µM.
With `CC1=CC[C@H]2C(C)(C)CCC[C@]2(C)[C@@]12CC[C@@](C)(CC(=O)N(Cc1ccccc1)C(C)(C)C(=O)NC(C)(C)C)O2`, the 50% growth inhibitory concentration (GI50) turned out to be 5.3 µM in the test with HeLa; 11 µM with SW1573; 4.6 µM with HBL-100; 12 µM in the test on WiDr; 3.9 µM in the test with T47D.
In the case of `CC1=CC[C@H]2C(C)(C)CCC[C@]2(C)[C@@]12CC[C@@](C)(CCn1cc(CCCCc3cn(CC[C@]4(C)CC[C@@]5(O4)C(C)=CC[C@H]4C(C)(C)CCC[C@@]45C)nn3)nn1)O2`, the GI50 in the test on HeLa came to 2.7 µM; in the test on SW1573 it was 3 µM; in the test with HBL-100 it was 2.9 µM; in the test on T47D it was 4.3 µM.
Consider `C#CC[C@]1(C)CC[C@@]2(O1)C(C)=CC[C@H]1C(C)(C)CCC[C@@]12C`, for which the concentration for 50% growth inhibition (GI50) was found to be 16 µM with HeLa; 15 µM with SW1573; 17 µM with HBL-100; 4.8 µM with WiDr; 28 µM in the test with T47D.
In the same order, the values of `CCOC(=O)/C=C/C[C@]1(C)CC[C@@]2(O1)C(C)=CC[C@H]1C(C)(C)CCC[C@@]12C` are 19 µM, 18 µM, 16 µM, 35 µM and 32 µM.
`CC1=CC[C@H]2C(C)(C)CCC[C@]2(C)[C@@]12CC[C@@](C)(CCn1cc(COc3cccc(OCc4cn(CC[C@]5(C)CC[C@@]6(O5)C(C)=CC[C@H]5C(C)(C)CCC[C@@]56C)nn4)c3)nn1)O2`: the GI50 with HeLa, in the test on SW1573, in the test on HBL-100, in the test with WiDr and with T47D was above 100 µM throughout.
Turning to `CC1=CC[C@H]2C(C)(C)CCC[C@]2(C)[C@@]12CC[C@@](C)(C[C@H]1O[C@@H]1CO)O2`, the 50% growth inhibitory concentration (GI50) in the test with HeLa turned out to be 17 µM; in the test with SW1573, 18 µM; with HBL-100 it was 16 µM; in the test with WiDr it was 17 µM; with T47D, 15 µM.
For the compound `CC1=CC[C@H]2C(C)(C)CCC[C@]2(C)[C@@]12CC[C@@](C)(C[C@@H]1O[C@H]1CO)O2`, the GI50 with HeLa was determined as 17 µM; in the test on SW1573 it was 18 µM; with HBL-100, 16 µM; in the test with WiDr it was 19 µM; with T47D, 16 µM.
As for `COC(=O)C[C@]1(C)CC[C@@]2(O1)C(C)=CC[C@H]1C(C)(C)CCC[C@@]12C`, the GI50 in the test with HeLa was 16 µM; with SW1573, 18 µM; in the test on HBL-100, 17 µM; in the test on WiDr, 23 µM; in the test with T47D, 19 µM.
In the same order, the values of `CC1=CC[C@H]2C(C)(C)CCC[C@]2(C)[C@@]12CC[C@@](C)(CCOC(=O)NCCCN(C)C)O2` are 7.8 µM, 8 µM, 6.1 µM, 1.4 µM and 4.3 µM.
For `CCCCCCCCCCc1cn(CC[C@]2(C)CC[C@@]3(O2)C(C)=CC[C@H]2C(C)(C)CCC[C@@]23C)nn1`, the GI50 in the test with HeLa amounted to 25 µM; in the test on SW1573 it was 15 µM; in the test with HBL-100, 16 µM; in the test on WiDr, 15 µM; in the test with T47D it was 44 µM.
With `CC1=CC[C@H]2C(C)(C)CCC[C@]2(C)[C@@]12CC[C@@](C)(CC(=O)N(c1ccccc1)C(C)(C)C(=O)Nc1c(C)cccc1C)O2`, the concentration for 50% growth inhibition (GI50) in the test on HeLa worked out at 22 µM; in the test on SW1573, 5.9 µM; in the test on HBL-100 it was 8.7 µM; with WiDr it was 37 µM; in the test on T47D, 21 µM.
